From ChEMBL document CHEMBL3098002, “Cassaine diterpene alkaloids from Erythrophleum fordii and their anti-angiogenic effect” (Bioorg Med Chem Lett, 2014)
The source made the active and inactive calls. The calls are words filed in the database; no cut-off is given here.

Tests used:
HUVEC [1] = assay: Antiangiogenic activity against HUVEC assessed as inhibition of capillary-like tube formation at 30 ug/ml after 15 hrs by Matrigel assay relative to control; format: functional; conditions: Homo sapiens
Procedure, shortened: (§1)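 HUVECs were grown in M199 with 20% FBS, 1% penicillin/streptomycin, 0.01% heparin and ECGS on 0.2% gelatin-coated plates at 37 °C in 5% CO2. For the assay, 1 × 10^4 cells were suspended in medium containing compound and added onto polymerized Matrigel at 37 °C. Cultures were photographed at ×100 and tubes counted. Values were normalized to solvent controls (100%), n = 3, mean ± SD.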

HUVEC [2] = assay: Antiangiogenic activity against HUVEC assessed as inhibition of capillary-like tube formation at 3 to 30 ug/ml after 15 hrs by Matrigel assay relative to control; format: functional, cell-based; conditions: Homo sapiens; procedure, shortened: as §1
HUVEC [3] = assay: Cytotoxicity against HUVEC at 3 to 30 ug/ml by LDH release assay; format: cell-based; conditions: human
HUVEC [4] = assay: Antiangiogenic activity against HUVEC assessed as inhibition of capillary-like tube formation at 3 ug/ml after 15 hrs by Matrigel assay relative to control; format: functional; conditions: Homo sapiens; procedure, shortened: as §1
HUVEC [5] = assay: Cytotoxicity against HUVEC assessed as cell viability at 3 to 30 ug/ml after 48 hrs by MTT assay; format: cell-based; conditions: human
Procedure, shortened: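 HUVECs were grown on gelatin-coated plates to 80% confluency, then treated for 48 h alongside a 0.1% DMSO control. MTT was added to a final 0.05% for 3 h at 37 °C. Formazan was dissolved in DMSO and read at 570 nm against 630 nm reference. Viability was expressed as a percentage of untreated cells.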

Structure (SMILES)	inhibition at 30 µg/mL (HUVEC [1]) [%]	inhibition (HUVEC [2])	Activity (HUVEC [3])	inhibition at 3 µg/mL (HUVEC [4]) [%]	Activity (HUVEC [5])	inhibition (HUVEC [4])
COC(=O)[C@@]1(C)[C@@H](OC(C)=O)CC[C@@]2(C)[C@H]1CC(=O)[C@H]1[C@@H](C)/C(=C/C(=O)N(C)CCO)CC[C@@H]12	4.5	Active	Toxic	42	Non-toxic	–
COC(=O)[C@]1(C)[C@@H]2CC(=O)[C@H]3[C@@H](C)/C(=C/C(=O)N(C)CCO)CC[C@@H]3[C@@]2(C)CC[C@@H]1O	–	–	–	–	Non-toxic	Active
COC(=O)[C@@]1(C)CCC[C@@]2(C)[C@H]1CC(=O)[C@H]1[C@@H](C)/C(=C/C(=O)N(C)CCO)CC[C@@H]12	–	–	–	–	Non-toxic	Active
COC(=O)[C@@]1(C)CCC[C@@]2(C)[C@H]1[C@@H](O)C(=O)[C@H]1[C@@H](C)/C(=C/C(=O)N(C)CCO)CC[C@@H]12	–	–	–	–	Non-toxic	Active
COC(=O)[C@@]1(C)[C@@H](OC(C)=O)CC[C@@]2(C)[C@H]1[C@@H](O)C(=O)[C@H]1[C@@H](C)/C(=C/C(=O)N(C)CCO)CC[C@@H]12	–	–	–	–	Non-toxic	Active
COC(=O)[C@]1(C)[C@@H]2CC[C@H]3[C@@H](C)/C(=C/C(=O)N(C)CCO)CC[C@@H]3[C@@]2(C)CC[C@@H]1O	–	–	–	–	Non-toxic	Active
COc1cc(/C=C/C(=O)CC(=O)/C=C/c2ccc(O)c(OC)c2)ccc1O [CURCUMIN]	–	–	–	45	–	–
